According to ChEMBL document CHEMBL1123424, “Conformationally defined adrenergic agents. 2. Catechol imidazoline derivatives: biological effects at alpha 1 and alpha 2 adrenergic receptors” (J Med Chem, 1986):

Tests used:
[1] = organism: Canis familiaris; assay: The compound was evaluated for the alpha-2-adrenergic activity in PBZ-pretreated dog saphenous vein as E max; format: functional; settings: Canis lupus familiaris
In short: (§1)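 Dog saphenous vein strips, gassed 95% O2/5% CO2, 37 °C, pH 7.45, 2 g preload, isometric contraction. After 15-20 min equilibration, maximal NE contraction (1 × 10⁻⁴ M) and 60 min wash. Phenoxybenzamine 1 × 10⁻⁷ M for 30 min, 60 min washout. Control cumulative NE curve, washout 45-60 min, then cumulative test-agonist curve. Index = ED50 NE/ED50 CPD per experiment, averaged.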

[2] = molecular target: T1, Adrenergic receptor alpha-2 (Rattus norvegicus, UniProt P22086+P19328+P22909); assay: The compound was evaluated for the inhibition of [3H]rauwolscine binding to alpha-2-adrenergic receptor from rat cortex
T1 sequence (P22086 whole entry): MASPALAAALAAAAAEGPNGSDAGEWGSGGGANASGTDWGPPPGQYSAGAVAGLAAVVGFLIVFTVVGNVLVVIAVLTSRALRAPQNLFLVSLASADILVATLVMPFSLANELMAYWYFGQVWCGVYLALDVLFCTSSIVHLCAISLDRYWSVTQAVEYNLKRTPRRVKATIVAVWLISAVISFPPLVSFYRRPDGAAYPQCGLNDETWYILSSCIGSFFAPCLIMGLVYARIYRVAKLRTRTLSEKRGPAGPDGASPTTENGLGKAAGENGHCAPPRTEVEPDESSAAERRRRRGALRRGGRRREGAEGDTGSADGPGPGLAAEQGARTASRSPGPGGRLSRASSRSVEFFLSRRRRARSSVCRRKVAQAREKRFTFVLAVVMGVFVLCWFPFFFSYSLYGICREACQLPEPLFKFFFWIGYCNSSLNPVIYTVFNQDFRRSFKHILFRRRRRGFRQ
T1 sequence (P19328 whole entry): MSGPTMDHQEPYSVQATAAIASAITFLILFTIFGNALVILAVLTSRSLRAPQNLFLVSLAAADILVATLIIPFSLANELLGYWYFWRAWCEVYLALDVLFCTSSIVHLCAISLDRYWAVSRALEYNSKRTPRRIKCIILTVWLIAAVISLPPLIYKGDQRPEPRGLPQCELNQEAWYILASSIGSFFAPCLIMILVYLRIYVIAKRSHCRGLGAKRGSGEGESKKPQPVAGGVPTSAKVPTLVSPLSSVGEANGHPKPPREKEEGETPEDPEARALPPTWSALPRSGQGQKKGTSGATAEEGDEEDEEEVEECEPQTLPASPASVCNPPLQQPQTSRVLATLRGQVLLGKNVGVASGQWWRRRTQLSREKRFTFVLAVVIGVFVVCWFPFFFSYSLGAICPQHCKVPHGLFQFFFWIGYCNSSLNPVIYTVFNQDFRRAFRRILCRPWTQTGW
T1 sequence (P22909 whole entry): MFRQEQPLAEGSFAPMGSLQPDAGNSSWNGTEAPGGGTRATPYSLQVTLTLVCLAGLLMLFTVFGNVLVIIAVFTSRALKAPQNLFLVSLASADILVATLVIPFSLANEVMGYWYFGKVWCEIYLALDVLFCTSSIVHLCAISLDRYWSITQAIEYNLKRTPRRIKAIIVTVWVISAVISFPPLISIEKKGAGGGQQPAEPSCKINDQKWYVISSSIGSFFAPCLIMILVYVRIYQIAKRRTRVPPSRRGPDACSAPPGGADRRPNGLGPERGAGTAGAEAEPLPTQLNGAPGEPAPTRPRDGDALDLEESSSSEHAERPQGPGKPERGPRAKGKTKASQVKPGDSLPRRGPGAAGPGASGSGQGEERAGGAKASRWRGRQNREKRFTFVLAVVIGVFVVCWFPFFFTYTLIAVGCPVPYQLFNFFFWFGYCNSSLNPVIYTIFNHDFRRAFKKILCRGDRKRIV
In short: (§2)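 Washed membranes of pooled male Sprague-Dawley rat cerebral cortex in 50 mM Tris-HCl pH 7.7, 50-150 μg/mL protein. [3H]rauwolscine incubated 2 h at 4 °C, then filtration. Nonspecific binding with phentolamine 10⁻⁵ M. At least four test concentrations between 10⁻¹⁰ and 10⁻³ M, in duplicate. IC50 from logit-log plot, Ki by Cheng-Prusoff.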

[3] = molecular target: T2, Adrenergic receptor alpha-1 (Rattus norvegicus, UniProt P15823+P23944+P43140); assay: The compound was evaluated for the inhibition of [3H]prazosin binding to alpha-1 adrenergic receptor from rat liver
T2 sequence (P15823 whole entry): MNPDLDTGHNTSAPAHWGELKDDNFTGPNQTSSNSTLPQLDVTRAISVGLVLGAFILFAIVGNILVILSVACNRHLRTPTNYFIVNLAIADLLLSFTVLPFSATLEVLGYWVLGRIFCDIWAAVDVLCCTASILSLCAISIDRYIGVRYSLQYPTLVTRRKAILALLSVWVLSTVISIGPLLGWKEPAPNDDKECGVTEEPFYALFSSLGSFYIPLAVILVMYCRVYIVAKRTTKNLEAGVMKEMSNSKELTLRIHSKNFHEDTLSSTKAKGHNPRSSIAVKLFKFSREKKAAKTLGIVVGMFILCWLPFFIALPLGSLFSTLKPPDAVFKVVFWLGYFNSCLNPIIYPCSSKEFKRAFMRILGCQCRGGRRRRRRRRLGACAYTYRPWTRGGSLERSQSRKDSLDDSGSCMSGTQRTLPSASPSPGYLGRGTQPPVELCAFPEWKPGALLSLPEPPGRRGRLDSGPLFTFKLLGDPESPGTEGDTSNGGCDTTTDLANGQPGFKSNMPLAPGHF
T2 sequence (P23944 whole entry): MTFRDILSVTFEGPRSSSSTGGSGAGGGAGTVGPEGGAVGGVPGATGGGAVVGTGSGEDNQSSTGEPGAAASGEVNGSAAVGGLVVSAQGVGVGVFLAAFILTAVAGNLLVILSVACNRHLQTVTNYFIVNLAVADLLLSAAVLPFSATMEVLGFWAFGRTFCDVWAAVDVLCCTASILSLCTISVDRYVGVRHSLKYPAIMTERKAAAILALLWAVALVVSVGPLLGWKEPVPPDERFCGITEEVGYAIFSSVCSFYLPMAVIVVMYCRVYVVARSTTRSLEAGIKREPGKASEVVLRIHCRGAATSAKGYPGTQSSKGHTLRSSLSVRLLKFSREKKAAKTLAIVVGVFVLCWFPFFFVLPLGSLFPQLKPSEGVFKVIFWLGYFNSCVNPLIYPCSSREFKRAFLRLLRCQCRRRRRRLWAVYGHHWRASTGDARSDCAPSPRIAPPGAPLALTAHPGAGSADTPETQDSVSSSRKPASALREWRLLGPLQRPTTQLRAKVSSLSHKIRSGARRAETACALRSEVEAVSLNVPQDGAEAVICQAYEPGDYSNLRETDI
T2 sequence (P43140 whole entry): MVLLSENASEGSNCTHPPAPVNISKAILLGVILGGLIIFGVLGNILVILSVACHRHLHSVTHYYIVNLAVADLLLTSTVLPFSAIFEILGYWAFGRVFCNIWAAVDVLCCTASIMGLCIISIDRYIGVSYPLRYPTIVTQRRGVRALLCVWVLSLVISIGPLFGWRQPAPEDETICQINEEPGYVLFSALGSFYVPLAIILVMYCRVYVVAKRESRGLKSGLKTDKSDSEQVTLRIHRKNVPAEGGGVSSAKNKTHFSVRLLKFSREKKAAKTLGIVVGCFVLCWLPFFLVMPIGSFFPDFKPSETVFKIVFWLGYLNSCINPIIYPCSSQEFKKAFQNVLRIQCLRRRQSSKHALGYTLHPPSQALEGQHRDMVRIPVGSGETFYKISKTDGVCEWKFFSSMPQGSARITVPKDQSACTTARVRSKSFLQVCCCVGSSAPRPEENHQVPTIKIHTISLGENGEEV
In short: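 Washed rat liver membranes (male Sprague-Dawley) in 50 mM Tris-HCl pH 7.7, 50-150 μg/mL protein. [3H]prazosin incubated 50 min at 25 °C, then filtration. Nonspecific binding with phentolamine 10⁻⁵ M. At least four test concentrations between 10⁻¹⁰ and 10⁻³ M, in duplicate. IC50 from logit-log plot, Ki by Cheng-Prusoff.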

[4] = molecular target: Adrenergic receptor alpha-1 (Homo sapiens) (UniProt P35348+P25100+P35368); assay: Index is the ratio between ED50 value of Norepinephrine to test compound at alpha-1 adrenergic receptor
[5] = molecular target: T1, Adrenergic receptor alpha-2; assay: The compound was evaluated for the binding affinity towards alpha-2 adrenergic receptor from rat cortex; in short: as §2
[6] = molecular target: Adrenergic receptor alpha-2 (Homo sapiens) (UniProt P08913+P18825+P18089); assay: Index is the ratio between ED50 value of Norepinephrine to test compound at alpha-2 adrenergic receptor; in short: as §1
[7] = organism: Oryctolagus cuniculus; assay: The compound was evaluated for the alpha-1-adrenergic activity in isolated rabbit aortic tissue as E max; format: functional; settings: Aorta
In short: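 Rabbit aorta helical strip in Krebs buffer, pH 7.4, 37 °C, 2 g initial tension, isometric contraction. […] Washout every 10-15 min for 60-90 min, then cumulative test-compound curve in the same tissue. Index = ED50 NE/ED50 CPD, calculated per experiment, then averaged.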

[8] = organism: Canis familiaris; assay: The compound was evaluated for the alpha-2-adrenergic activity in PBZ-pretreated dog saphenous vein as EED50 CPD; format: functional, Canis lupus familiaris; in short: as §1

SMILES | Emax [1] [%] | IC50 [2] [nM] | IC50 [3] [nM] | Ki [3] [nM] | Ratio [4] | Ki [5] [nM] | Ratio [6] | Emax [7] [%] | ED50 [8]
Br.Oc1ccc2c(c1O)CCC2C1=NCCN1 (stereo not given) | 102 | 3.3 | 1570 | 350 | 12 | 3.1 | 22 | 124 | –
Br.Oc1ccc2c(c1O)CCCCC2C1=NCCN1 (stereo not given) | – | 4200 | 56000 | 13000 | – | 4000 | 0.03 | – | 350
Br.Oc1ccc2c(c1O)CCCC2C1=NCCN1 (stereo not given) | 102 | 7 | 2500 | 400 | 13 | 6.5 | 188 | 114 | –
Br.Oc1ccc2c(c1O)CC2C1=NCCN1 (stereo not given) | 67 | 49 | 4400 | 1100 | 0.4 | 46 | 1.8 | 98 | –
